Article PMC7919060 (ACS chemical neuroscience, 2020)
Counter-ions that a name gives are not always drawn. Like-named read-outs stand apart in the source and are kept apart here.

Assays:
MDR1-MDCK cell monolayer = assay: Permeability and efflux in MDR1-MDCK cell monolayer; assay type: in vitro ADME
brain GlcCer [1] = details: normal mice, 60 mg/kg; cited from earlier work
[2] = Mouse pharmacokinetics, single IP dose 10 mg/kg; assay type: in vivo, CD-1 mice
P-glycoprotein (MDR1) = assay: Permeability and efflux in MDR1-MDCK cell monolayer; assay type: in vitro ADME; details: dog, MDCK-MDR1
[3] = Stability to human liver microsomes; assay type: in vitro ADME; details: pH 7.4
Procedure, shortened: (§1)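 Test compound at 1 μM with 0.5 mg/mL liver microsomes (CD-1 mouse or human), 1.7 mM β-NADPH, 0.1 M phosphate pH 7.4, 3.3 mM MgCl₂, 37 °C, final DMSO <0.1%. Aliquots at 0–60 min (seven points) were quenched in cold acetonitrile with internal standard. Parent remaining was measured by LC-MS/MS. Half-life was taken from ln(remaining) versus time.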

[4] = assay type: in vivo, D409V/D409V mice of C57BL/6 background; details: both, C57BL/6 (Gba D409V/D409V), mouse, ip, 10 mg/kg
Procedure, shortened: (§2)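 Gba D409V/D409V mice (C57BL/6 background) received CBE 25 mg/kg IP daily for 14 days from postpartum day 15. Test compound (10 mg/kg qd IP, citrate-saline) or buffer alone was coadministered; 8–11 mixed-gender mice per group. Sacrifice was 2 h after final dose. Brain GlcCer and GlcSph were separated from galactosyl analogues and quantified by LC-MS/MS. Values were normalised to tissue weight (pmol/mg) relative to vehicle controls; Student's t test.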

brain GlcCer and GlcSph = assay type: in vivo, D409V/D409V mice of C57BL/6 background; details: CBE mice
Procedure, shortened: as §2

[5] = Stability to mouse liver microsomes; assay type: in vitro ADME; details: CD-1, mouse, pH 7.4
Procedure, shortened: as §1

brain GlcCer [6] = assay: In vivo reduction of brain glucosylceramide in normal mice; details: normal C57BL/6 mice, IP
Procedure, shortened: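 Female or male C57BL/6 mice, 6–8 weeks old, on regular chow, given test compound or vehicle IP daily for 3 days. Injection volume was 1% of body weight. Two dose-response runs were done: 30, 10, 1 mg/kg and 1.0–0.03 mg/kg. Whole brain was homogenised in sucrose buffer, then chloroform/methanol extracted and subjected to alkaline methanolysis. Extract was normalised to 2 μmol phospholipid phosphate. GlcCer was quantified by HPTLC against standards.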

[7] = mouse, IP, 10 mg/kg, single dose

Compound | brain AUC [2, 7] [ng·h/g] | Papp A→B (P-glycoprotein (MDR1)) [×10⁻⁶ cm/s] | Papp B→A (P-glycoprotein (MDR1)) [×10⁻⁶ cm/s] | half-life at 1 μM [3] [min] | concentration at 2 h ([4]; brain) [ng/g] | concentration at 2 h ([4]; spleen) [ng/g] | reduction in brain GlcCer (brain GlcCer and GlcSph; IP 10 mg/kg qd for 14 days) [%] | reduction in brain GlcSph (brain GlcCer and GlcSph; IP 10 mg/kg qd for 14 days) [%] | half-life at 1 μM [5] [min] | other results
O=C(CC1Cc2ccccc2C1)N[C@H](CN1CCCC1)[C@H](O)c1ccc2c(c1)OCCO2 [Compound 2] | 36 |  |  |  |  |  |  |  |  | efflux ratio (MDR1-MDCK cell monolayer; MDR1-MDCK cell monolayer): 298; Papp A-B (MDR1-MDCK cell monolayer; MDR1-MDCK cell permeability): 0.14 ×10⁻⁶ cm/s; Papp B-A (MDR1-MDCK cell monolayer; MDR1-MDCK cell permeability): 40.8 ×10⁻⁶ cm/s; reduction in brain GlcCer (brain GlcCer [1]): 17%; cumulative B/P ratio (brain AUC/plasma AUC) [2, 7]: 0.11; plasma AUC [2, 7]: 317 ng·h/mL
CC(C)(NC(=O)O[C@@H]1CN2CCC1CC2)c1csc(-c2ccc(F)cc2)n1 [Compound 3, reference compound] | 6188 | 0.58 | 49 | > 60 | 493 | 4570 | 26 | 35 | > 60 | AUC ([2]; female, CD-1, mouse, plasma, ip, 10 mg/kg): 7160 ng·h/mL
O=C(CC1Cc2ccccc2C1)N[C@H](CN1CCCC1)[C@H](O)c1ccc(OC(F)(F)F)cc1 [Compound 17, 2-(2,3-Dihydro-1H-inden-2-yl)-N-((1R,2R)-1-hydroxy-3-(pyrrolidin-1-yl)-1-(4-(trifluoromethoxy)phenyl)propan-2-yl)acetamide] | 1046 | 0.95 | 56.6 |  | 134 | 4880 | 19 | 39 | 37 | effect on brain levels of galactosylceramide and galactosylsphingosine (brain GlcCer and GlcSph; selectivity vs galactosylceramide synthase, data not shown): lack of effect; reduction in brain GlcCer (brain GlcCer [6]; 1 mg/kg for 3 days): about 34%; reduction in brain GlcCer (printed as negative change) (brain GlcCer [6]; 30 mg/kg for 3 days): −41%; increase in overall brain exposure vs 2 ([2]; mouse, IP, 10 mg/kg, brain AUC relative to 2): ~30 fold; total brain exposure (AUC) as percentage of that of Genz-682452 ([2]; mouse, single 10 mg/kg IP dose): about 20%
CCCCCCCC(=O)N[C@H](CN1CCCC1)[C@H](O)c1ccc2c(c1)OCCO2 [eliglustat, eliglustat tartrate, reference compound] |  |  |  | 12.5 |  |  |  |  |  | activity on brain glycosphingolipids in CBE mouse assay (brain GlcCer and GlcSph; IP 10 mg/kg qd for 14 days): inactive
